# Source: PubChem (The Scripps Research Institute Molecular Screening Center)
# ASAP1 GAP inh – ASAP1 ArfGAP inhibition; Q9ULH1; ASAP1-stimulated ARF1 GTP hydrolysis, GDP FP detection; inhibition, % at 16.5 µM; hit rate 0.19% among 360,000; in the data active means inhibition above about 25%
# IDE cell inh – cellular human IDE inhibition; HEK cells, FAbetaB cleavage, fluorescence polarization; P14735; hit rate 0.41% among 320,000; AID 434962; inhibition, % at 5.59 µM;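 active means percent inhibition above the average of all tested compounds plus 3 SD, set per screening campaign, cut at about 16% in these data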;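 further: IDE supplied by intact live HEK cells; FP after avidin binding of uncleaved biotin substrate so inhibition keeps polarization high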
# Target sequence (P14735 whole entry, looked up): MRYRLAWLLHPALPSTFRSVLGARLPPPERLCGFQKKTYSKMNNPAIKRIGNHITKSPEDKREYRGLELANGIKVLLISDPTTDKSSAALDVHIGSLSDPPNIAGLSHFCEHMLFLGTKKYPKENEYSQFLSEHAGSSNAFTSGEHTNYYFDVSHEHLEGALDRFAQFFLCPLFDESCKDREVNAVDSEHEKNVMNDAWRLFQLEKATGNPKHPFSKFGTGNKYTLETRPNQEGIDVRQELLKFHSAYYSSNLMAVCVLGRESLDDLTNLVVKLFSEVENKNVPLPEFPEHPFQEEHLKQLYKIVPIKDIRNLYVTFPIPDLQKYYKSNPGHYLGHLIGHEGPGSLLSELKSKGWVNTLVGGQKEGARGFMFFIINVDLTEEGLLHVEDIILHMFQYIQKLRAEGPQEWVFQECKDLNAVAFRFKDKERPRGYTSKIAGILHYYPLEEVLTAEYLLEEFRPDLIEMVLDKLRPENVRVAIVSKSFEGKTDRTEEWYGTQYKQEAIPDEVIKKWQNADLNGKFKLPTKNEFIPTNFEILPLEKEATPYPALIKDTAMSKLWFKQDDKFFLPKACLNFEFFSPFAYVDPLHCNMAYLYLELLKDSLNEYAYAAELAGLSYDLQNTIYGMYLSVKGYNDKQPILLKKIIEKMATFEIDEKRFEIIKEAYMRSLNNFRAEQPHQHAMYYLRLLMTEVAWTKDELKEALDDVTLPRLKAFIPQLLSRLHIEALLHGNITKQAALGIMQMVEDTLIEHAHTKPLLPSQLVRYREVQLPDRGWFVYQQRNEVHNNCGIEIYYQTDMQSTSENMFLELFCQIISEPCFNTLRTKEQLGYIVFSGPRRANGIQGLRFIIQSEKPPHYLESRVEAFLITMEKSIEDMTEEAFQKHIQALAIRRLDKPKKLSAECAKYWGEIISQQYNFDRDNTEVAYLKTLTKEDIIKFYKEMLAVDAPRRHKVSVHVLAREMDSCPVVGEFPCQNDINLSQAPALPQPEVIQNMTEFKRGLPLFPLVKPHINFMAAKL
# ARFGAP1 inh – inhibitors of rat ARFGAP1 | Arfgap1-stimulated ARF1 GTP hydrolysis, GDP FP detection | hit rate 0.26% among 360,000 | inhibition, % at 16.5 µM | Q62848;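 active means inhibition above a per-plate limit, mean inhibition of low control wells plus 3 SD, cut at about 25% in these data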
#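 Material – truncated rat Arfgap1 GAP domain · Buffer or medium – HEPES-based buffer, pH 7.5 · Reagent – human ARF1(Δ1-17)-GTP substrate · Dosing – 16.5 µM single point, 1.26% DMSO · Schedule – GTP hydrolysis reaction 2 h at 25 °C · Technique – GDP detection by fluorescence polarization · Benchmarks – No-Arfgap1 wells (100%) versus DMSO full-reaction wells (0%) · Repeats – single replicate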
# PREPL inh – inhibitors of human prolyl oligopeptidase-like enzyme PREPL | inhibition, % at 5.96 µM | recombinant PREPL, fluorescence polarization activity-based probe | Q4J6C6 | hit rate 0.68% among 320,000; in the data active means inhibition above about 43%
# IDE act – activators of human insulin-degrading enzyme in cells; HEK cells, FAbeta-B cleavage, fluorescence polarization; 0% vehicle, 100% cell-free pure enzyme wells; activation, % at 5.96 µM; hit rate 0.073% among 340,000; AID 493087;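 active means activation above the mean of all tested compounds plus 3 SD, set per screening campaign, cut at about 17% in these data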
# IDE cell inh cf – cellular human IDE inhibition, confirmation; shares compounds with IDE cell inh; HEK cells, FAbetaB cleavage, fluorescence polarization; inhibition, % at 5.59 µM; hit rate 51% among 1,200;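 active means mean inhibition across triplicate wells above the cutoff set by the earlier primary insulin-degrading enzyme screen, cut at about 16% in these data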
# HEK293 tox – counter-screen for IDE inhibitors: cytotoxicity in HEK cells; shares compounds with IDE cell inh; HEK293 cytotoxicity, ATP luminescence; inhibition, % at 5.59 µM; hit rate 28% among 1,200; AID 449730; in the data active means inhibition above about 22%
# Hits are given with their value; – = inactive; · = no result given. This is a sample that favours compounds with a hit; in the whole collection about 1.2% have one here.
SMILES,ASAP1 GAP inh,IDE cell inh,ARFGAP1 inh,PREPL inh,IDE act,IDE cell inh cf,HEK293 tox
COc1cccc2c1C(=O)C=C(C)C2=O,–,34,–,–,–,72,34
Cc1cc(C(=O)NNc2c(Cl)cccc2Cl)n(C(C)(C)C)n1,–,–,–,–,–,·,·
O=C(C1=C[C@H](c2ccc(C(F)(F)F)cc2)C[C@H](OCc2ccc(CO)cc2)O1)N1CCCCCCC1,·,–,·,–,–,·,·
O=C(CN1c2cccc3cccc(c23)S1(=O)=O)NCCc1ccc(F)cc1,–,–,–,–,–,·,·
O=C(CCCOc1ccc(Cl)cc1Cl)NCc1ccncc1,–,24,–,–,–,–,–
CC(=O)N1CCN(c2ccc(NC(=O)c3cc4ccccc4o3)cc2)CC1,–,–,–,–,–,·,·
CCOc1cccc2sc(Nc3nc4ccc(NC(C)=O)cc4s3)nc12,–,32,–,–,–,–,89
NC1=C(Cl)C(=O)c2ccccc2C1=O,–,·,–,·,–,·,·
CCOC(=O)/C(C#N)=C(C)/C=C1\Sc2ccccc2N1CC,–,44,–,–,–,78,36
CC(=O)Nc1cccc2c1C(=O)N(c1ccccc1C)C2=O,–,–,–,–,–,·,·
Cc1ccc(OCC(=O)Nc2ccc(N3CCN(C(=O)c4ccc(C)cc4)CC3)cc2)cc1,–,–,–,–,–,·,·
CCCN1CCC2(CC1)C(C#N)=C(N)Oc1c2sc2nc(C)cc(C)c12,–,23,–,–,–,–,–
CC(C)C1NC(C(=O)O)Cc2c1[nH]c1ccccc21 (configuration not stated),–,–,–,–,–,·,·
COc1ccc(O)c(C(=O)c2coc(=N)c(C(=O)Nc3ccc(SC(F)F)cc3)c2)c1,–,20,–,–,–,38,24
CCc1nnc(NC(=O)CSc2nc3c(c(=O)n2C)SC(C)C3)s1 (configuration not stated),–,17,–,–,–,–,–
O=C(Nc1ccc(Cl)cc1)C1C2CCCCC21 (configuration not stated),–,–,–,–,–,·,·
CC1=NCC(C)c2ccccc21 (configuration not stated),–,·,–,·,·,·,·
CSc1cccc(NS(=O)(=O)c2cc(Br)cnc2N)c1,–,–,–,–,–,·,·
COc1ccc(/C=C/C(=O)NC(=S)Nc2ccc(S(=O)(=O)Nc3cc(C)on3)cc2)cc1,–,16,–,–,–,–,–
C[C@@H]1CN([C@@H](C)CO)C(=O)CCCn2cc(nn2)CO[C@H]1CN(C)C(=O)c1ccc(N2CCN(C)CC2)cc1,–,·,–,·,·,·,·
Cc1ccc(NC(=O)CSc2nnc(CN3CCOCC3)n2C)cc1C,–,19,–,–,–,18,–
COc1ccccc1C(=O)NC(=O)COC(=O)CNC(=O)c1ccc(Cl)cc1Cl,–,–,–,–,–,·,·
CN(C)c1cc[n+](CC(=O)c2ccc(-c3ccccc3)cc2)cc1,–,22,–,–,–,23,83
CCN1/C(=C\C(=S)Nc2ccccc2)Sc2ccccc21,–,21,–,–,–,–,–
CCN1/C(=C\C=C(C(C)=O)C(C)=O)Sc2ccccc21,–,35,–,–,–,50,–
SMILES,ASAP1 GAP inh,IDE cell inh,ARFGAP1 inh,PREPL inh,IDE act,IDE cell inh cf,HEK293 tox
Cc1cccc2[nH]c3c(N4CCN(C(=O)c5ccco5)CC4)ncnc3c12,·,30,·,–,–,–,–
C=CCN=C1NC(c2cccc(Cl)c2)C(C(=O)OC)=C(C)N1Cc1ccc(C(F)(F)F)cc1 (configuration not stated),–,·,–,·,·,·,·
CCOC(=O)C1CCN(C(=O)Nc2ccc3c(c2)nc(C)n3C)CC1,–,–,–,–,–,·,·
CCC(=O)Nc1ccc(N2CCN(C(=O)c3cccs3)CC2)cc1,–,–,–,–,–,·,·
O=C(O)c1ccc(-c2ccc(/C=N/Nc3ccc([N+](=O)[O-])cc3)o2)cc1,–,21,–,–,–,41,–
N=C1/C(=C\c2ccc(SCc3ccco3)o2)C(=O)N=C2SC=NN12,–,25,–,–,–,–,–
Cc1ccc(N2CC(C(=O)Nc3ccc(S(=O)(=O)Nc4ncccn4)cc3)CC2=O)cc1C (configuration not stated),–,–,–,–,–,·,·
